Source: ChEMBL document CHEMBL1156763, “1,8-Naphthyridines VIII. Novel 5-aminoimidazo[1,2-a] [1,8]naphthyridine-6-carboxamide and 5-amino[1,2,4]triazolo[4,3-a] [1,8]naphthyridine-6-carboxamide derivatives showing potent analgesic or anti-inflammatory activity, respectively, and completely devoid of acute gastrolesivity” (Eur J Med Chem, 2010)

What was measured:
Rattus norvegicus [1] = experiment: Antiinflammatory activity against carrageenan-induced paw edema in Wistar rat assessed as inhibition of hind paw edema at 100 mg/kg, po administered 1 hr prior to carrageenan challenge measured after 3 hrs relative to control; format: functional
Procedure, shortened: (§1)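 Wistar rats of either sex (250–300 g), fasted overnight, gavaged with compound in 0.5% methylcellulose. 1 h later, 0.1 mL 1% carrageenan injected subcutaneously into the plantar hind paw. Paw volume read by plethysmometer right after injection and 3 h later. Control edema set as 100, % inhibition from swelling difference. Groups of 8–10; Student's t-test.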

Rattus norvegicus [2] = experiment: Antiinflammatory activity against carrageenan-induced paw edema in Wistar rat assessed as inhibition of hind paw edema at 50 mg/kg, po administered 1 hr prior to carrageenan challenge measured after 3 hrs relative to control; format: functional; procedure, shortened: as §1
Rattus norvegicus [3] = experiment: Acute gastrolesivity in Wistar rat assessed as appearance of gastric damage at 200 mg/kg, po after 5 hrs; format: toxicity, organism-based, Stomach; set-up: dose 200 mg/kg, route oral; details: in vivo
Procedure, shortened: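 Wistar rats (250–300 g), either sex, fasted overnight; compound suspended in 0.5% methylcellulose, single oral gavage at 200 mg kg^-1 (1 mL 100 g^-1). Stomachs excised 5 h later, fixed in 2% formalin, opened along greater curvature, examined by stereomicroscope by blinded observer. Reported as number of animals with gastric damage over treated animals (eight per group).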

Mus musculus [4] = experiment: Sedative activity in Swiss mouse assessed as inhibition of spontaneous locomotor activity at 100 mg/kg, po dose measured for every 5 mins up to 90 mins; format: organism-based; set-up: dose 100 mg/kg, route oral
Procedure, shortened: (§2)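 Overnight-fasted mice given compound (0.5% methylcellulose) or vehicle by oral gavage, then housed singly in an activity cage. Locomotion auto-recorded in 5-min intervals for 90 min; pulses of the final 30 min scored. % inhibition versus controls; runs between 9.00 and 13.00; groups of 8–10; Student's t-test.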

Mus musculus [5] = experiment: Analgesic activity in Swiss mouse assessed as inhibition of acetic acid-induced writhing response at 100 mg/kg, po administered 1 hr before acetic acid challenge measured for 30 mins relative to control; format: functional
Procedure, shortened: (§3)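 Mice of either sex (25–35 g), fasted overnight, dosed by oral gavage with test agent suspended in 0.5% methylcellulose; controls got vehicle alone. Each hind-limb full extension counted as a writhe over 30 min after the noxious agent. % inhibition from treated vs control writhing; groups of 8–10; Student's t-test. Dosing starts at 100 mg/kg, then halved stepwise.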

Rattus norvegicus [6] = experiment: Antiinflammatory activity against carrageenan-induced paw edema in Wistar rat assessed as inhibition of hind paw edema at 12.5 mg/kg, po administered 1 hr prior to carrageenan challenge measured after 3 hrs relative to control; format: functional; procedure, shortened: as §1
Rattus norvegicus [7] = experiment: Antiinflammatory activity against carrageenan-induced paw edema in Wistar rat assessed as inhibition of hind paw edema at 25 mg/kg, po administered 1 hr prior to carrageenan challenge measured after 3 hrs relative to control; format: functional; procedure, shortened: as §1
Mus musculus [8] = experiment: Analgesic activity in Swiss mouse assessed as inhibition of acetic acid-induced writhing response at 50 mg/kg, po administered 1 hr before acetic acid challenge measured for 30 mins relative to control; format: functional; procedure, shortened: as §3
Mus musculus [9] = experiment: Sedative activity in Swiss mouse assessed as inhibition of spontaneous locomotor activity at 50 mg/kg, po dose measured for every 5 mins up to 90 mins; format: organism-based; set-up: dose 50 mg/kg, route oral; procedure, shortened: as §2
Mus musculus [10] = experiment: Analgesic activity in Swiss mouse assessed as inhibition of acetic acid-induced writhing response at 25 mg/kg, po administered 1 hr before acetic acid challenge measured for 30 mins relative to control; format: functional; procedure, shortened: as §3
Mus musculus [11] = experiment: Analgesic activity in Swiss mouse assessed as inhibition of acetic acid-induced writhing response at 12.5 mg/kg, po administered 1 hr before acetic acid challenge measured for 30 mins relative to control; format: functional; procedure, shortened: as §3

Row | Structure (SMILES) | inhibition in vivo at 100 mg/kg (Rattus norvegicus [1]) [%] | inhibition in vivo at 50 mg/kg (Rattus norvegicus [2]) [%] | Activity (Rattus norvegicus [3]) | inhibition at 100 mg/kg (Mus musculus [4]) [%] | inhibition in vivo at 100 mg/kg (Mus musculus [5]) [%] | inhibition in vivo at 12.5 mg/kg (Rattus norvegicus [6]) [%] | inhibition in vivo at 25 mg/kg (Rattus norvegicus [7]) [%] | inhibition in vivo at 50 mg/kg (Mus musculus [8]) [%] | inhibition at 50 mg/kg (Mus musculus [9]) [%] | inhibition in vivo at 25 mg/kg (Mus musculus [10]) [%] | inhibition in vivo at 12.5 mg/kg (Mus musculus [11]) [%]
1 | CCc1nnc2c(C(=O)N(CC)CC)c(N(C)CC(C)C)c3cccnc3n12 | 39 | 42 | Non-toxic | 60 | 92 | 8 | 28 | 26 |  |  | 
2 | CCN(CC)C(=O)c1c(N2CCN(CCO)CC2)c2cccnc2n2ccnc12 | 0 |  | Non-toxic | 39 | 41 |  |  | 12 |  |  | 
3 | CCN(C)C(=O)c1c(NC(C)C)c2cccnc2n2c(C(C)C)nnc12 | 46 | 0 | Non-toxic | 96 | 82 |  |  | 0 |  |  | 
4 | CCN(CC)C(=O)c1c(N2CCN(c3ccccc3OC)CC2)c2cccnc2n2ccnc12 | 16 |  | Non-toxic | 86 | 63 |  |  | 0 |  |  | 
5 | CCN(CC)C(=O)c1c(NCC(C)C)c2cccnc2n2ccnc12 | 0 |  | Non-toxic | 68 | 71 |  |  | 48 | 28 | 48 | 0
6 | CCN(CC)C(=O)c1c(N2CCN(Cc3ccccc3)CC2)c2cccnc2n2ccnc12 | 26 | 10 | Non-toxic | 42 | 46 |  |  | 0 |  |  | 
7 | CCN(CC)C(=O)c1c(N2CCN(C)CC2)c2cccnc2n2c(N(C)C)cnc12 | 0 |  | Non-toxic | 44 | 83 |  |  | 16 | 30 |  | 
8 | CCN1CCN(c2c(C(=O)N(CC)CC)c3nccn3c3ncccc23)CC1 | 5 |  | Non-toxic | 67 | 80 |  |  | 30 |  |  | 
9 | CCOC(=O)c1cn2c(n1)c(C(=O)N(CC)CC)c(N1CCN(C)CC1)c1cccnc12 | 0 |  | Non-toxic | 0 | 75 |  |  | 2 |  |  | 
10 | CCN(CC)C(=O)c1c(NC)c2cccnc2n2c(C)cnc12 | 38 | 20 | Non-toxic | 55 | 73 |  |  | 0 |  |  | 
11 | CCNc1c(C(=O)N(CC)CC)c2nccn2c2ncccc12 | 29 | 26 | Non-toxic | 89 | 60 | 0 | 25 | 2 |  |  | 
12 | CC(C)CNc1c(C(=O)N2CCN(C)CC2)c2nnc(C(C)C)n2c2ncccc12 | 0 |  | Non-toxic | 0 | 48 |  |  | 29 |  |  | 
13 | CCN(CC)C(=O)c1c(N2CCN(Cc3ccccc3)CC2)c2cccnc2n2c(C)cnc12 | 0 |  |  |  | 17 |  |  |  |  |  | 
14 | CCN(CC)C(=O)c1c(NCC(C)C)c2cccnc2n2c(C)cnc12 | 0 |  |  |  | 0 |  |  |  |  |  | 
15 | CCN(CC)C(=O)c1c(N2CCN(C)CC2)c2cccnc2n2ccnc12 | 0 |  | Non-toxic | 77 | 80 |  |  | 74 | 41 | 56 | 32
